Results published in ChEMBL document CHEMBL2157924, “Cyclobutane derivatives as novel nonpeptidic small molecule agonists of glucagon-like peptide-1 receptor” (J Med Chem, 2012).
Activity calls are given as the source filed them. No cut-off for these calls is given here.

Key:
[1] = target: Glucagon receptor (Homo sapiens) (UniProt P47871); assay: Agonist activity at human glucagon receptor expressed in HEK293 cells assessed as stimulation of cAMP levels incubated for 6 hrs by multiple response element/cAMP response element (MRE/CRE)-driven reporter gene assay; assay type: functional, cell-based
Chain of Glucagon receptor (Homo sapiens) (P47871 whole entry): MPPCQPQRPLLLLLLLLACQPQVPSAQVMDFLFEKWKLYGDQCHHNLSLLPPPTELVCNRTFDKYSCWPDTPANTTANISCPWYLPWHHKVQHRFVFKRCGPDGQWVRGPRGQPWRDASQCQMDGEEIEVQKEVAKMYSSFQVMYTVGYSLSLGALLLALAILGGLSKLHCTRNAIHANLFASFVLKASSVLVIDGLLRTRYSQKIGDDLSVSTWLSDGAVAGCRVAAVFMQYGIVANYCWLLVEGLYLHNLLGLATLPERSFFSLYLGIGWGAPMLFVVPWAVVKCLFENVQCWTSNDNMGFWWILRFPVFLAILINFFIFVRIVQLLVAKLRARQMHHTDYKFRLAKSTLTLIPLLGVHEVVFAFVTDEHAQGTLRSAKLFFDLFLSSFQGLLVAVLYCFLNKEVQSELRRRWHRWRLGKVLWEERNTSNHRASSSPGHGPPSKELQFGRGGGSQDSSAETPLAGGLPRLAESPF
How it was run: (§1)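 HEK293 cells transiently cotransfected with human GLP-2 receptor or glucagon receptor expression vector plus a luciferase reporter carrying three copies of multiple response element and one cAMP response element. Luciferase activity at different compound concentrations was expressed relative to the respective native peptide (GLP-2 or glucagon, 100%). Mean ± SEM of triplicate experiments.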

[2] = target: T1, Glucagon-like peptide 2 receptor (Homo sapiens) (UniProt O95838); assay: Agonist activity at human GLP2R expressed in HEK293 cells assessed as stimulation of cAMP levels incubated for 6 hrs by multiple response element/cAMP response element (MRE/CRE)-driven reporter gene assay; assay type: functional, cell-based; how it was run: as §1
T1 sequence (whole entry): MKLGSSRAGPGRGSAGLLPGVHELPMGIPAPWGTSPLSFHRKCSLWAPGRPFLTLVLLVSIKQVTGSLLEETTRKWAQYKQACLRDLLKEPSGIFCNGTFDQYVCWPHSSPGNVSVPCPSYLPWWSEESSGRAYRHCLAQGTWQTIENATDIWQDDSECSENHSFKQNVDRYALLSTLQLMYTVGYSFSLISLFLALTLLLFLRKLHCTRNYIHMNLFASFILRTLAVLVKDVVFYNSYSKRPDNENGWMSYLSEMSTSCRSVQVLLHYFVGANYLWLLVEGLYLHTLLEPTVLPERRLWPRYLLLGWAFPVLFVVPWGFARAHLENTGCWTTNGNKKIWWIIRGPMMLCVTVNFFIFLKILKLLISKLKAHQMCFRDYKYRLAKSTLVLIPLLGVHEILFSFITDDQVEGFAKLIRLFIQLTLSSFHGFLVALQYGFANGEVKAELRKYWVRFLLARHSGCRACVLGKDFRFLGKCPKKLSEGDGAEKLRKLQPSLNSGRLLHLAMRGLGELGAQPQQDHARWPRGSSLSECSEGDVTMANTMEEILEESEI

[3] = target: T2, Glucagon-like peptide 1 receptor (Rattus norvegicus) (UniProt P32301); assay: Inhibition of [125I]GLP1 (7-36) amide binding to rat GLP1R expressed in HEK293 cells relative to untreated control; assay type: cell-based; parameters: concentration or dose not given beside the values; conditions: concentration not given here
T2 sequence (whole entry): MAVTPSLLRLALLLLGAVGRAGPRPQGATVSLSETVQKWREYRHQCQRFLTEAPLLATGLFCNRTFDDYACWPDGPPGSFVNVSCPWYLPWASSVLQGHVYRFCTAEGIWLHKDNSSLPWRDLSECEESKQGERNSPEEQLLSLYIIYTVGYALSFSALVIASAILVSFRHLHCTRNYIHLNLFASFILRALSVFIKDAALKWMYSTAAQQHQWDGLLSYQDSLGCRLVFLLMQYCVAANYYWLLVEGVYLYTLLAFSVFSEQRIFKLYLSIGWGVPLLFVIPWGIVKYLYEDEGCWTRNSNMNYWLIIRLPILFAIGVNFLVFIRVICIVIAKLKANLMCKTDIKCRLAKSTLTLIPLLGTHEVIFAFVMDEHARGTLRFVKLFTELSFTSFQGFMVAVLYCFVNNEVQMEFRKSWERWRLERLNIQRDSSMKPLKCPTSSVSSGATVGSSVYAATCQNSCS
How it was run: (§2)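 Membranes (17 μg protein) from HEK293 cells stably expressing rat GLP-1R were preincubated 5 h at 4 °C with FlashBlue beads (150 μg). Then 40 pM [125I]GLP-1(7−36) amide or [125I]Exendin(9−39) was added with aprotinin 2 μg/mL, leupeptin 100 μM and test compound at varied concentrations. Incubated overnight at 4 °C, then bound radioactivity counted. Mean ± SEM of two independent experiments.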

[4] = target: T2, Glucagon-like peptide 1 receptor (Rattus norvegicus); assay: Agonist activity at rat GLP1R expressed in HEK293 cells assessed as stimulation of cAMP levels incubated for 6 hrs by multiple response element/cAMP response element (MRE/CRE)-driven reporter gene assay relative to 10 nM GLP1; assay type: functional, cell-based
How it was run: (§3)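 Stable HEK293 line co-expressing rat GLP-1R (pCMV-Tag2B) and a luciferase reporter with 3× MRE plus 1× CRE, seeded at 40000 cells/well and cultured overnight. Compounds in DMSO or GLP-1(7−37) were added for 6 h, then cells were lysed and luciferase read (Steady-Glo). The 10 nM GLP-1 maximum was taken as 100%. Mean ± SEM of two independent experiments; some values come from a single run.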

[5] = target: T3, Glucagon-like peptide 1 receptor (Rattus norvegicus, UniProt P32301); assay: Agonist activity at rat GLP1R expressed in HEK293 cells assessed as stimulation of cAMP levels incubated for 6 hrs by multiple response element/cAMP response element (MRE/CRE)-driven reporter gene assay; assay type: functional, cell-based; how it was run: as §3
T3 sequence (P32301 whole entry): T2 sequence (whole entry)

[6] = target: T2, Glucagon-like peptide 1 receptor (Rattus norvegicus); assay: Inhibition of [125I]Exendin (9-39) binding to rat GLP1R expressed in HEK293 cells; assay type: cell-based; parameters: concentration or dose not given beside the values; conditions: concentration not given here; how it was run: as §2
[7] = target: T3, Glucagon-like peptide 1 receptor; assay: Inhibition of [125I]GLP1 (7-36) amide binding to rat GLP1R expressed in HEK293 cells; assay type: cell-based; how it was run: as §2
[8] = tested on: Mus musculus; assay: Reduction of body weight in C57BL/6J mouse diet-induced obesity model at 3 mg, ip dosed 3 times per week for 28 days by chronic weight loss study; assay type: functional, organism-based
How it was run: (§4)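 Male C57BL/6J mice (8 weeks at start, 18−20 g) kept on high-fat diet (60% fat) for 12 weeks, then randomised by body weight to groups of n = 8−9. Dosed ip Monday/Wednesday/Friday for 28 days with 0, 0.3, 1 or 3 mg in 1% DMSO/20% PEG400/saline, pH 7.4. Body weight recorded daily; a standard-chow group (n = 8) served as reference.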

[9] = tested on: Mus musculus; assay: Inhibition of acute food intake in intraperitoneally dosed C57BL/6J mouse measured 6 hrs post dose; assay type: functional, organism-based
How it was run: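 Male C57BL/6J mice (6 weeks, 18−20 g) fasted overnight and given a single ip dose of 0.1, 0.3, 1 or 3 mg or vehicle (1% DMSO, 20% PEG400 in saline). Mice housed singly with a preweighed food pellet, reweighed every 15 or 30 min for 6 h to give cumulative intake. n ≥ 6 per group; mean ± SEM.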

[10] = tested on: Mus musculus; assay: Reduction of body weight in C57BL/6J mouse diet-induced obesity model dosed intraperitoneally 3 times per week for 28 days by chronic weight loss study; assay type: functional, organism-based; how it was run: as §4

| Molecule | Activity [1] | Activity [2] | inhibition [3] [%] | Efficacy [4] [%] | EC50 [5] [nM] | inhibition [6] [%] | IC50 [7] [nM] | Activity [8] | inhibition [9] | Activity [10] |
| --- | --- | --- | --- | --- | --- | --- | --- | --- | --- | --- |
| GLUCAGON | Active |  |  |  |  |  |  |  |  |  |
| CC[C@H](C)[C@H](NC(=O)[C@H](Cc1ccccc1)NC(=O)[C@H](CC(=O)O)NC(=O)[C@H](CCCNC(=N)N)NC(=O)[C@H](C)NC(=O)[C@H](C)NC(=O)[C@H](CC(C)C)NC(=O)[C@H](CC(N)=O)NC(=O)[C@H](CC(=O)O)NC(=O)[C@H](CC(C)C)NC(=O)[C@@H](NC(=O)[C@@H](NC(=O)[C@H](CC(N)=O)NC(=O)[C@H](CCSC)NC(=O)[C@H](CCC(=O)O)NC(=O)[C@H](CC(=O)O)NC(=O)[C@H](CO)NC(=O)[C@H](Cc1ccccc1)NC(=O)[C@H](CO)NC(=O)CNC(=O)[C@H](CC(=O)O)NC(=O)[C@H](C)NC(=O)[C@@H](N)Cc1cnc[nH]1)[C@@H](C)O)[C@@H](C)CC)C(=O)N[C@@H](CC(N)=O)C(=O)N[C@@H](Cc1c[nH]c2ccccc12)C(=O)N[C@@H](CC(C)C)C(=O)N[C@H](C(=O)N[C@@H](CCC(N)=O)C(=O)N[C@H](C(=O)N[C@@H](CCCCN)C(=O)N[C@H](C(=O)N[C@H](C(=O)N[C@@H](CC(=O)O)C(=O)N[C@@H](CCCNC(=N)N)C(=O)O)[C@@H](C)O)[C@@H](C)CC)[C@@H](C)O)[C@@H](C)CC |  | Active |  |  |  |  |  |  |  |  |
| CC[C@H](C)[C@H](NC(=O)[C@H](Cc1ccccc1)NC(=O)[C@H](CCC(=O)O)NC(=O)[C@H](CCCCN)NC(=O)[C@H](C)NC(=O)[C@H](C)NC(=O)[C@H](CCC(N)=O)NC(=O)CNC(=O)[C@H](CCC(=O)O)NC(=O)[C@H](CC(C)C)NC(=O)[C@H](Cc1ccc(O)cc1)NC(=O)[C@H](CO)NC(=O)[C@H](CO)NC(=O)[C@@H](NC(=O)[C@H](CC(=O)O)NC(=O)[C@H](CO)NC(=O)[C@@H](NC(=O)[C@H](Cc1ccccc1)NC(=O)[C@@H](NC(=O)CNC(=O)[C@H](CCC(=O)O)NC(=O)[C@H](C)NC(=O)[C@H](Cc1cnc[nH]1)NC(=O)[C@H](CCCNC(=N)N)NC(=O)[C@H](CCC(=O)O)NC(=O)[C@H](Cc1ccccc1)NC(=O)[C@H](CCC(=O)O)NC(=O)[C@H](CC(=O)O)NC(=O)[C@@H](N)Cc1cnc[nH]1)[C@@H](C)O)[C@@H](C)O)C(C)C)C(=O)N[C@@H](C)C(=O)N[C@@H](Cc1c[nH]c2ccccc12)C(=O)N[C@@H](CC(C)C)C(=O)N[C@H](C(=O)N[C@@H](CCCCN)C(=O)NCC(=O)N[C@@H](CCCNC(=N)N)C(=O)NCC(=O)O)C(C)C |  | inactive | 100 | 100 | 0.09 | 97 | 1 |  |  |  |
| COc1cc([C@H]2[C@](NC(=O)c3ccc(NC(=O)OC(C)(C)C)cc3)(C(=O)O)[C@@H](c3ccc(OC(=O)c4cccs4)c(OC)c3)[C@]2(NC(=O)c2ccc(NC(=O)OC(C)(C)C)cc2)C(=O)O)ccc1OC(=O)c1cccs1 (stereo in doubt; 3) | inactive | inactive | 87.2 | 96.7 |  | 63.1 |  | Active |  |  |
| COc1cc([C@H]2[C@](NC(=O)c3ccc(NC(=O)C(C)C)cc3)(C(=O)O)[C@@H](c3ccc(OC(=O)c4cccs4)c(OC)c3)[C@]2(NC(=O)c2ccc(NC(=O)C(C)C)cc2)C(=O)O)ccc1OC(=O)c1cccs1 |  |  | 58.2 | 73.6 | 203 | 49.7 | 300 |  | Active | Dose-dependent effect |
